Laboratory results taken from ChEMBL document CHEMBL4414551, “Design, Synthesis, and Biological Evaluation of Substituted 4,6-Dihydrospiro[[1,2,3]triazolo[4,5-b]pyridine-7,3'-indoline]-2',5(3H)-dione Analogues as Potent NS4B Inhibitors for the Treatment of Dengue Virus Infection” (J Med Chem, 2019).
Calls of active or inactive are those of the source. The calls are words filed in the database; no cut-off is given here.

Assays:
dengue virus type 2 [1] = experiment: (§1) Antiviral activity against NS4B V63M mutant containing Dengue virus 2 isolate P12-IV infected in human HuH7 cells using viral isolates selected by serial passaging in presence of test compound incubated for 3 days by viral reduction assay; assay type: functional, organism-based; details: Huh-7, 72 h
dengue virus type 2 [2] = experiment: (§2) Resistance index, ratio of EC50 for antiviral activity against NS3 T606A mutant containing Dengue virus 2 isolate P12-II infected in human HuH7 cells using viral isolates selected by serial passaging in presence of DMSO incubated for 3 days by viral reduction assay to EC50 for antiviral activity against Dengue virus 2 isolate P0 infected in human HuH7 cells incubated for 3 days by viral reduction assay; assay type: functional
dengue virus type 2 [3] = experiment: Antiviral activity against NS3 T606A mutant and NS4B V63L mutant containing Dengue virus 2 isolate P12-VI infected in human HuH7 cells using viral isolates selected by serial passaging in presence of test compound incubated for 3 days by viral reduction assay; assay type: functional, organism-based; details: Huh-7, 72 h
dengue virus type 2 [4] = experiment: as §1, with “Resistance index, ratio of EC50 for antiviral” for “Antiviral”, “assay to EC50 for antiviral activity against Dengue virus 2 isolate P0 infected in human HuH7 cells incubated for 3 days by viral reduction assay” for “assay”; assay type: functional
dengue virus type 2 [5] = experiment: Antiviral activity against NS3 T606A mutant containing Dengue virus 2 isolate P12-I infected in human HuH7 cells using viral isolates selected by serial passaging in presence of DMSO incubated for 3 days by viral reduction assay; assay type: functional, organism-based; details: Huh-7, 72 h
dengue virus type 2 [6] = experiment: as §2, with “P12-I” for “P12-II”; assay type: functional
dengue virus type 2 [7] = experiment: Antiviral activity against Dengue virus 2 isolate P0 infected in human HuH7 cells incubated for 3 days by viral reduction assay; assay type: functional, organism-based; details: isolate P0, Huh-7, 72 h
[8] = Cytotoxicity in human HuH7 replicon cells infected with Dengue virus 2 NGC assessed as reduction in cell viability incubated for 48 hrs by Cell-titer-Glo reagent based assay; design: species or system Huh-7
Procedure, shortened: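 Huh7 cells or Huh7 replicon cells plated, then held at 37 °C with 5% CO₂ overnight. Exposed to 2-fold serial compound dilutions for 48 h, in duplicate. Viability read with CellTiter-Glo and normalized to 0.45% DMSO wells set at 100%. CC50 from four-parameter logistic fit.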

dengue virus type 4 [9] = experiment: Antiviral activity against Dengue virus 4 D4MY01-22713 infected in human HuH7 replicon cells expressing Renilla luciferase and neomycin-resistance genes assessed as reduction in viral replication incubated for 48 hrs by luciferase reporter replicon-based assay; assay type: functional, organism-based; details: D4MY01-22713, Huh-7, 48 h
Procedure, shortened: (§3)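 Huh7 cells stably carrying a Renilla luciferase/neomycin-resistance replicon (DENV-1 WestPac, DENV-2 NGC, DENV-3 D3MY05-34640 or DENV-4 D4MY01-22713). Cells seeded at 10k per well and incubated overnight at 37 °C, 5% CO2. Then exposed to 2-fold serial compound dilutions for 48 h, in duplicate. Luciferase read with a live-cell substrate. EC50 from four-parameter logistic fit.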

dengue virus type 3 = experiment: Antiviral activity against Dengue virus 3 D3MY05-34640 infected in human HuH7 replicon cells expressing Renilla luciferase and neomycin-resistance genes assessed as reduction in viral replication incubated for 48 hrs by luciferase reporter replicon-based assay; assay type: functional, organism-based; details: D3MY05-34640, Huh-7, 48 h; procedure, shortened: as §3
dengue virus type 2 [10] = experiment: Antiviral activity against NS3 T606A mutant and NS4B V63M mutant containing Dengue virus 2 isolate P12-III infected in human HuH7 cells using viral isolates selected by serial passaging in presence of test compound incubated for 3 days by viral reduction assay; assay type: functional, organism-based; details: Huh-7, 72 h
dengue virus type 2 [11] = experiment: as §2, with “NS4B V63M and P104S” for “NS3 T606A”, “P12-V” for “P12-II”, “test compound” for “DMSO”; assay type: functional
dengue virus type 2 [12] = experiment: Antiviral activity against NS4B V63M and P104S mutant containing Dengue virus 2 isolate P12-V infected in human HuH7 cells using viral isolates selected by serial passaging in presence of test compound incubated for 3 days by viral reduction assay; assay type: functional, organism-based; details: Huh-7, 72 h
dengue virus type 1 [13] = experiment: Antiviral activity against Dengue virus 1 WestPac infected in human HuH7 replicon cells expressing Renilla luciferase and neomycin-resistance genes assessed as reduction in viral replication incubated for 48 hrs by luciferase reporter replicon-based assay; assay type: functional, organism-based; details: Huh-7, 48 h; procedure, shortened: as §3
dengue virus type 2 [14] = experiment: Antiviral activity against Dengue virus 2 NGC infected in human HuH7 replicon cells expressing Renilla luciferase and neomycin-resistance genes assessed as reduction in viral replication incubated for 48 hrs by luciferase reporter replicon-based assay; assay type: functional, organism-based; details: Huh-7, 48 h; procedure, shortened: as §3
dengue virus type 2 [15] = experiment: Antiviral activity against NS3 T606A mutant containing Dengue virus 2 isolate P12-II infected in human HuH7 cells using viral isolates selected by serial passaging in presence of DMSO incubated for 3 days by viral reduction assay; assay type: functional, organism-based; details: Huh-7, 72 h
dengue virus type 2 [16] = experiment: as §2, with “mutant and NS4B V63L mutant” for “mutant”, “P12-VI” for “P12-II”, “test compound” for “DMSO”; assay type: functional
dengue virus type 2 [17] = experiment: as §2, with “mutant and NS4B V63M mutant” for “mutant”, “P12-III” for “P12-II”, “test compound” for “DMSO”; assay type: functional
dengue virus type 2 [18] = experiment: Inhibition of NS4B in Dengue virus 2 NGC infected in human HuH7 replicon cells lysates at 10 ujM incubated for 48 hrs by SDS-PAGE based pull down assay; assay type: subcellular; details: Lysate
Procedure, shortened: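 Huh7 cells, 4×10⁶ per T-75, infected next day with DENV-2 NGC at MOI 2.0 with 10 µM biotinylated probe, or 0.25% DMSO, for 48 h at 37 °C. Lysis in 20 mM Tris-HCl pH 7.5, 100 mM NaCl, 0.5% DDM with protease inhibitors. Lysate spiked with compound to 100 µM final, then streptavidin magnetic beads at 4 °C overnight. Bead eluates resolved on 12% SDS-PAGE; NS4B detected by anti-NS4B monoclonal Western blot.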

dengue virus type 1 [19] = experiment: Antiviral activity against Dengue virus 1 WestPac infected in human HuH7 replicon cells expressing Renilla luciferase and neomycin-resistance genes assessed as reduction in viral replication up to 10 uM incubated for 48 hrs by luciferase reporter replicon-based assay; assay type: functional, organism-based; procedure, shortened: as §3
dengue virus type 4 [20] = experiment: Antiviral activity against Dengue virus 4 D4MY01-22713 infected in human HuH7 replicon cells expressing Renilla luciferase and neomycin-resistance genes assessed as reduction in viral replication up to 10 uM incubated for 48 hrs by luciferase reporter replicon-based assay; assay type: functional, organism-based; procedure, shortened: as §3

| SMILES | CC50 at 48 h [8] [nM] | EC50 (dengue virus type 4 [9]) [nM] | EC50 (dengue virus type 3) [nM] | EC50 (dengue virus type 1 [13]) [nM] | EC50 (dengue virus type 2 [14]) [nM] | further results |
| --- | --- | --- | --- | --- | --- | --- |
| C[C@@H](c1ccc(Cl)cc1)n1nnc2c1NC(=O)C[C@]21C(=O)N(CCN(C)C)c2ccc(Cl)cc21 | > 10000 | > 5000 | 2 | > 5000 | 25 | EC50 (dengue virus type 2 [1]): > 6000 nM; Ratio EC50 (dengue virus type 2 [2]): 0.93; EC50 (dengue virus type 2 [3]): > 6000 nM; Ratio EC50 (dengue virus type 2 [4]): >100; EC50 (dengue virus type 2 [5]): 48 nM; Ratio EC50 (dengue virus type 2 [6]): 0.8; EC50 (dengue virus type 2 [7]): 60 nM; EC50 (dengue virus type 2 [10]): > 6000 nM; Ratio EC50 (dengue virus type 2 [11]): >100; EC50 (dengue virus type 2 [12]): > 6000 nM; EC50 (dengue virus type 2 [15]): 56 nM; Ratio EC50 (dengue virus type 2 [16]): >100; Ratio EC50 (dengue virus type 2 [17]): >100 |
| C[C@@H](c1ccc(Cl)cc1)n1nnc2c1NC(=O)C[C@]21C(=O)N(CCOC(=O)CCCCCCCNC(=O)CCCC[C@@H]2SC[C@@H]3NC(=O)N[C@@H]32)c2ccc(Cl)cc21 | > 10000 | – | 16.7 | – | 41.4 | inhibition (dengue virus type 2 [18]): Active; Activity (dengue virus type 1 [19]): inactive; Activity (dengue virus type 4 [20]): inactive |
| C[C@@H](c1ccc(Cl)cc1)n1nnc2c1NC(=O)C[C@]21C(=O)N(CCCCCCN(C)C)c2ccc(Cl)cc21 | > 10000 | > 5000 | 66 | 1500 | 900 | – |
| C[C@@H](c1ccc(Cl)cc1)n1nnc2c1NC(=O)C[C@]21C(=O)N(Cc2cccnc2)c2ccc(Cl)cc21 | > 10000 | > 5000 | 21 | 3200 | 29 | – |
| C[C@@H](c1ccc(Cl)cc1)n1nnc2c1NC(=O)C[C@]21C(=O)N(CCO)c2ccc(Cl)cc21 | > 10000 | > 5000 | 10 | > 5000 | 37 | – |
| C[C@@H](c1ccc(Cl)cc1)n1nnc2c1NC(=O)C[C@]21C(=O)N(CCCN2CCCCC2)c2ccc(Cl)cc21 | > 10000 | > 5000 | 12 | > 5000 | 130 | – |
| CCCN1C(=O)[C@]2(CC(=O)Nc3c2nnn3[C@@H](C)c2ccc(Cl)cc2)c2cc(Cl)ccc21 | > 10000 | > 5000 | 10 | 1900 | 71 | – |
| C[C@@H](c1ccc(Cl)cc1)n1nnc2c1NC(=O)C[C@]21C(=O)N(Cc2cccc(F)c2)c2ccc(Cl)cc21 | > 10000 | > 5000 | 51 | 10000 | 290 | – |
| C[C@@H](c1ccc(Cl)cc1)n1nnc2c1NC(=O)C[C@@]21C(=O)N(CCOC(=O)CCCCCCCNC(=O)CCCC[C@@H]2SC[C@@H]3NC(=O)N[C@@H]32)c2ccc(Cl)cc21 | > 10000 | – | > 5000 | – | > 5000 | inhibition (dengue virus type 2 [18]): inactive |
| C[C@@H](c1ccc(Cl)cc1)n1nnc2c1NC(=O)C[C@]21C(=O)N(Cc2ccccn2)c2ccc(Cl)cc21 | > 10000 | > 5000 | 3 | > 5000 | 20 | – |
| COc1cccc(CN2C(=O)[C@]3(CC(=O)Nc4c3nnn4[C@@H](C)c3ccc(Cl)cc3)c3cc(Cl)ccc32)c1 | > 10000 | 6200 | 87 | 2600 | 830 | – |
| C[C@@H](c1ccc(Cl)cc1)n1nnc2c1NC(=O)C[C@]21C(=O)N(CCCCN2CCCCC2)c2ccc(Cl)cc21 | > 10000 | > 5000 | 78 | > 5000 | 350 | – |
| C[C@@H](c1ccc(Cl)cc1)n1nnc2c1NC(=O)C[C@]21C(=O)N(CCc2ccccc2)c2ccc(Cl)cc21 | > 10000 | > 5000 | 190 | 1100 | 600 | – |
| C[C@@H](c1ccc(Cl)cc1)n1nnc2c1NC(=O)C[C@]21C(=O)Nc2ccc(Cl)cc21 | > 10000 | > 5000 | 10 | > 5000 | 39 | – |
| CNCCN1C(=O)[C@]2(CC(=O)Nc3c2nnn3[C@@H](C)c2ccc(Cl)cc2)c2cc(Cl)ccc21 | > 10000 | > 5000 | 22 | > 5000 | 120 | – |
| C[C@@H](c1ccc(Cl)cc1)n1nnc2c1NC(=O)C[C@]21C(=O)N(CCCN(C)C)c2ccc(Cl)cc21 | > 10000 | > 5000 | 1 | > 5000 | 25 | – |
| C[C@@H](c1ccc(Cl)cc1)n1nnc2c1NC(=O)C[C@]21C(=O)N(CCN2CCCC2)c2ccc(Cl)cc21 | > 10000 | > 5000 | 6 | > 5000 | 38 | – |
| C[C@@H](c1ccc(Cl)cc1)n1nnc2c1NC(=O)C[C@]21C(=O)N(CCC(C)(C)C)c2ccc(Cl)cc21 | > 10000 | 3900 | 82 | 1100 | 870 | – |
| C=CCN1C(=O)[C@]2(CC(=O)Nc3c2nnn3[C@@H](C)c2ccc(Cl)cc2)c2cc(Cl)ccc21 | > 10000 | > 5000 | 5 | 2100 | 38 | – |
| C[C@@H](c1ccc(Cl)cc1)n1nnc2c1NC(=O)C[C@]21C(=O)N(CCN2CCOCC2)c2ccc(Cl)cc21 | > 10000 | > 5000 | 17 | > 5000 | 75 | – |
| COC(=O)CN1C(=O)C[C@]2(C(=O)Nc3ccc(Cl)cc32)c2nnn([C@@H](C)c3ccc(Cl)cc3)c21 | > 10000 | > 10000 | 2700 | > 10000 | > 10000 | – |
| CCOC(CN1C(=O)[C@]2(CC(=O)Nc3c2nnn3[C@@H](C)c2ccc(Cl)cc2)c2cc(Cl)ccc21)OCC | > 10000 | > 5000 | 76 | > 5000 | 290 | – |
| C[C@@H](c1ccc(Cl)cc1)n1nnc2c1NC(=O)C[C@]21C(=O)N(CCCN2CCOCC2)c2ccc(Cl)cc21 | > 10000 | > 5000 | 5 | > 5000 | 76 | – |
